Source: ChEMBL document CHEMBL1122895, “Aldose reductase inhibitors: a potential new class of agents for the pharmacological control of certain diabetic complications” (J Med Chem, 1985)

How the values were obtained:
[1] = biological target: T1, Aldo-keto reductase family 1 member B1 (Homo sapiens, UniProt P15121); assay: Inhibitory activity against human placental aldose reductase (HPAR)
Method in brief: (§1)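 Human placental aldose reductase was purified at 4 °C. Enzyme activity was read photometrically at 340 nm, with 10 mM DL-glyceraldehyde as substrate. IC50 values came from simple linear regressions of Marquardt-Levenberg iterative curve fitting.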

[2] = biological target: Aldo-keto reductase family 1 member B1 (Rattus norvegicus, UniProt P07943); assay: Inhibitory activity against rat lens aldose reductase (RLAR).
[3] = biological target: T1, Aldo-keto reductase family 1 member B1; assay: Inhibitory activity against human placental aldose reductase in Orange A column at day 2; method in brief: as §1
[4] = biological target: T1, Aldo-keto reductase family 1 member B1; assay: Inhibitory activity against human placental aldose reductase in Sepharose 4B column at day 1; method in brief: as §1
[5] = biological target: T1, Aldo-keto reductase family 1 member B1; assay: Inhibitory activity against human placental aldose reductase in Orange A column at day 8
[6] = biological target: T1, Aldo-keto reductase family 1 member B1; assay: Inhibitory activity against human placental aldose reductase in 30 -70% (NH4)2SO4.
[7] = biological target: T1, Aldo-keto reductase family 1 member B1; assay: Inhibitory activity against human placental aldose reductase in Sepharose 4B column at day 7
[8] = biological target: T1, Aldo-keto reductase family 1 member B1; assay: Inhibitory activity against human placental aldose reductase (HPAR).; method in brief: as §1
[9] = biological target: T1, Aldo-keto reductase family 1 member B1; assay: (§2) Inhibitory activity against human placental aldose reductase in Orange A column at time 2
[10] = biological target: T1, Aldo-keto reductase family 1 member B1; assay: Inhibitory activity against human placental aldose reductase in Sepharose 4B column at time 1
[11] = biological target: T1, Aldo-keto reductase family 1 member B1; assay: as §2; method in brief: as §1; remark: listed apart in the source

Row | SMILES | IC50 [1] | IC50 [2] | IC50 [3] | IC50 [4] | IC50 [5] | IC50 [6] | IC50 [7] | other results
1 | O=C(OCc1ccccc1)c1cc(=O)c2ccc(O)cc2o1 | 3.2 µM | 2.5 µM |  |  |  |  |  | 
2 | O=c1c(Cl)c(-c2nn[nH]n2)oc2ccccc12 |  |  | 280 µM | 38 µM | 200 µM | 4.1 µM | 39 µM | 
3 | O=C(O)c1ccc2nc3cc(O)ccc3c(=O)n2c1 |  |  | 19 µM | 5 µM | 7.3 µM | 4.5 µM | 7.2 µM | 
4 | CCOC(=O)C(=O)Nc1cc([N+](=O)[O-])cc(C(=O)O)c1O |  |  | 3.2 µM | 4.5 µM | 4 µM | 7.3 µM | 8.3 µM | 
5 | CC(C)OC(=O)c1cc(=O)c2ccc(O)cc2o1 | 4.3 µM | 3.1 µM |  |  |  |  |  | 
6 | O=C(O)c1cc(=O)c2ccc(O)cc2o1 |  | 2.2 µM |  |  |  |  |  | IC50 [8]: 1.8 µM
7 | CC1OC(O)C(O)C(O)C1Oc1c(-c2ccc(O)c(O)c2)oc2cc(O)cc(O)c2c1=O (stereo not drawn) |  |  |  |  | 9 µM | 7.1 µM | 16 µM | IC50 [9]: 16 µM; IC50 [10]: 14 µM
8 | O=C(O)C1=CC(=O)C2C=CC(O)=CC2O1 (stereo not drawn) |  |  | 5.9 µM | 4.7 µM | 3.1 µM | 1.8 µM | 3.9 µM | 
9 | CCOC(=O)c1cc(=O)c2ccc(O)cc2o1 | 5 µM | 2.3 µM |  |  |  |  |  | 
10 | O=C(O)CN1C(=O)c2cccc3cccc(c23)C1=O [ALRESTATIN] |  |  |  |  | 79 µM | 6.5 µM | 34 µM | IC50 [10]: 22 µM; IC50 [11]: 140 µM
